Several values for one entry are separate records, joined by “and”; a condition that tells them apart may be missing. Equal entries are not always repeated. Entries after “also recorded” stand apart in the source; their conditions may differ. Bridge positions count the residues as written; N and C are the ends. Square brackets hold non-standard residues; d marks the D form. Peptide text beside a SMILES is read from it.
How the values were obtained:
[1] = test system: B16/F1 melanoma-bearing C57 mice; test: Biodistribution in B16/F1 melanoma-bearing C57 mice; type: in vivo, mouse
Method in brief: (§1)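 Female C57 mice bore subcutaneous right-flank tumours from 1×10^6 B16/F1 cells (~0.2 g at 10 days). Radiopeptide, 0.037 MBq in pH 7.4 saline, went in via tail vein. Groups of 4 were killed at 0.5, 2, 4 and 24 h; tumours and organs were weighed and gamma-counted. Blood was taken as 6.5% body weight. Blockade: co-injected 10 µg (6.1 nmol) unlabeled NDP-MSH, 2 h. Results as %ID/g or %ID, mean ± SD, n=4.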

[2] = as above; type: in vivo, mouse; settings: female, C57, mouse, iv, 0.037 MBq, total radioactivity
Method in brief: as §1

[3] = test system: B16/F1 melanoma-bearing C57 mice; test: Melanoma imaging by small animal SPECT/CT; type: in vivo, mouse; settings: 2 h post-injection of 7.4 MBq via tail vein
[4] = test system: B16/F1 melanoma-bearing C57 mice; test: Urinary metabolites by radio-HPLC; type: in vivo, mouse; settings: urine at 2 h post-injection of ~3.7 MBq via tail vein
B16/F1 melanoma cells [5] = test: Cellular efflux; type: cell-based, murine; settings: loaded 2 h at 25 °C, then 2 h of incubation in the culture medium
Method in brief: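 B16/F1 cells were seeded at 2.5×10^5/well and grown overnight at 37 °C. They were loaded with radiopeptide for 2 h at 25 °C and rinsed twice with ice-cold PBS. Release into culture medium was then monitored. At 20, 40, 60, 90 and 120 min, surface-bound and intracellular radioactivity were collected separately and gamma-counted.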

[6] = test system: B16/F1 melanoma-bearing C57 mice; test: Effect of L-lysine co-injection on renal and tumor uptake; type: in vivo, mouse; settings: 2 h post-injection, 15 mg L-lysine
Method in brief: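 Groups of 4 tumour-bearing C57 mice received 0.037 MBq radiopeptide mixed with 15 mg L-lysine via injection. Mice were killed at 2 h, and tumours and organs were weighed and gamma-counted. Uptake with versus without L-lysine was compared by unpaired Student's t-test, significance p<0.05.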

B16/F1 melanoma cells [7] = test: Cellular internalization; type: cell-based, murine; settings: after 20 min of incubation at 25 °C, acid wash pH 4.5, n=3
Method in brief: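 Cells at 2.5×10^5/well were grown overnight at 37 °C and washed with binding medium (MEM, 25 mM HEPES pH 7.4, 0.2% BSA, 0.3 mM 1,10-phenanthroline). They were incubated at 25 °C with ~200,000 cpm HPLC-purified radiopeptide for 20–120 min (n=3). Membrane-bound activity was stripped with 40 mM sodium acetate pH 4.5/0.9% NaCl/0.2% BSA. Cells were lysed in 1 N NaOH for 5 min; both fractions were gamma-counted.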

## CC(C)[C@H](NC(=O)[C@@H]1CCCN1C(=O)[C@H](CCCNC(=N)N)NC(=O)[C@H](CS)NC(=O)[C@H](Cc1c[nH]c2ccccc12)NC(=O)[C@H](CCCNC(=N)N)NC(=O)[C@@H](Cc1ccccc1)NC(=O)[C@H](Cc1c[nH]cn1)NC(=O)[C@H](CCC(=O)O)NC(=O)[C@H](CS)NC(=O)[C@H](CS)NC(=O)[C@H](CCCCN)NC(=O)[C@@H]1CC(=O)N[C@@H](CCCNC(=N)N)C(=O)N[C@@H]([C@@H](C)O)C(=O)N[C@@H](CC(=O)O)C(=O)N[C@H](Cc2ccc(O)cc2)C(=O)N1)C(N)=O [^99mTc-RTD-Lys-(Arg^11)CCMSH, metal not drawn] (RTD[dY]DKCCEH[dF]RWCRPV-NH2; lactam N-5)
[1]; 0.5 h post-injection
  Uptake ratio Tumor/Blood: 0.91
[1]; 2 h post-injection, NDP blockade
  Uptake ratio Tumor/Blood: 5.70
[2]; blood
  tissue uptake at 0.5 h: 15.9 ± 3.97 %ID/g
  tissue uptake at 2 h: 0.44 ± 0.13 %ID/g
  tissue uptake at 4 h: 0.55 ± 0.41 %ID/g
  tissue uptake at 24 h: 0.4 ± 0.21 %ID/g
[2]; bone
  tissue uptake at 0.5 h: 1.66 ± 0.1 %ID/g
  tissue uptake at 2 h: 0.46 ± 0.11 %ID/g
  tissue uptake at 4 h: 0.39 ± 0.12 %ID/g
  tissue uptake at 24 h: 0.23 ± 0.09 %ID/g
[2]; brain
  tissue uptake at 0.5 h: 0.14 ± 0.04 %ID/g
  tissue uptake at 2 h: 0.03 ± 0.01 %ID/g
  tissue uptake at 4 h: 0.02 ± 0.01 %ID/g
  tissue uptake at 24 h: 0.03 ± 0.01 %ID/g
[2]; heart
  tissue uptake at 0.5 h: 1.86 ± 0.21 %ID/g
  tissue uptake at 2 h: 0.29 ± 0.08 %ID/g
  tissue uptake at 4 h: 0.19 ± 0.05 %ID/g
  tissue uptake at 24 h: 0.12 ± 0.02 %ID/g
[2]; intestines
  tissue uptake dose at 0.5 h: 1.73 ± 0.17 %ID
  tissue uptake dose at 2 h: 0.84 ± 0.2 %ID
  tissue uptake dose at 4 h: 0.72 ± 0.18 %ID
  tissue uptake dose at 24 h: 0.48 ± 0.13 %ID
[2]; kidneys
  tissue uptake at 0.5 h: 145 ± 24.6 %ID/g
  tissue uptake at 2 h: 135 ± 23.6 %ID/g
  tissue uptake at 4 h: 106 ± 27.7 %ID/g
  tissue uptake at 24 h: 46.8 ± 14.8 %ID/g
[2]; liver
  tissue uptake at 0.5 h: 2.09 ± 0.04 %ID/g
  tissue uptake at 2 h: 1.62 ± 0.14 %ID/g
  tissue uptake at 4 h: 2.01 ± 0.39 %ID/g
  tissue uptake at 24 h: 1.03 ± 0.1 %ID/g
[2]; lung
  tissue uptake at 0.5 h: 4.27 ± 0.27 %ID/g
  tissue uptake at 2 h: 0.51 ± 0.37 %ID/g
  tissue uptake at 4 h: 0.39 ± 0.24 %ID/g
  tissue uptake at 24 h: 0.23 ± 0.04 %ID/g
[2]; muscle
  tissue uptake at 0.5 h: 0.8 ± 0.38 %ID/g
  tissue uptake at 2 h: 0.15 ± 0.05 %ID/g
  tissue uptake at 4 h: 0.07 ± 0.02 %ID/g
  tissue uptake at 24 h: 0.52 ± 0.1 %ID/g
[2]; pancreas
  tissue uptake at 0.5 h: 0.83 ± 0.4 %ID/g
  tissue uptake at 2 h: 0.11 ± 0.04 %ID/g
  tissue uptake at 4 h: 0.09 ± 0.05 %ID/g
  tissue uptake at 24 h: 0.13 ± 0.07 %ID/g
[2]; skin
  tissue uptake at 0.5 h: 3.99 ± 0.42 %ID/g
  tissue uptake at 2 h: 0.5 ± 0.19 %ID/g
  tissue uptake at 4 h: 0.27 ± 0.13 %ID/g
  tissue uptake at 24 h: 1.01 ± 0.31 %ID/g
[2]; spleen
  tissue uptake at 0.5 h: 1.04 ± 0.33 %ID/g
  tissue uptake at 2 h: 0.48 ± 0.2 %ID/g
  tissue uptake at 4 h: 0.47 ± 0.18 %ID/g
  tissue uptake at 24 h: 0.19 ± 0.13 %ID/g
[2]; stomach
  tissue uptake at 0.5 h: 1.87 ± 0.21 %ID/g
  tissue uptake at 2 h: 0.67 ± 0.16 %ID/g
  tissue uptake at 4 h: 0.7 ± 0.23 %ID/g
  tissue uptake at 24 h: 0.21 ± 0.04 %ID/g
[2]; tumor / blood
  tissue to tissue ratio at 2 h: 42.7
  tissue to tissue ratio at 4 h: 25.2
  tissue to tissue ratio at 24 h: 14.6
[2]; tumor / kidneys
  tissue to tissue ratio at 0.5 h: 0.1
  tissue to tissue ratio at 2 h: 0.14
  tissue to tissue ratio at 4 h: 0.13
  tissue to tissue ratio at 24 h: 0.12
[2]; tumor / lung
  tissue to tissue ratio at 0.5 h: 3.41
  tissue to tissue ratio at 2 h: 36.8
  tissue to tissue ratio at 4 h: 35.5
  tissue to tissue ratio at 24 h: 25.4
[2]; tumor
  tissue uptake at 0.5 h: 14.6 ± 5.31 %ID/g
  tissue uptake at 2 h: 18.8 ± 5.13 %ID/g
  tissue uptake at 4 h: 13.8 ± 3.1 %ID/g
  tissue uptake at 24 h: 5.84 ± 0.5 %ID/g
[2]; tumor/liver
  tissue to tissue ratio at 0.5 h: 6.97
  tissue to tissue ratio at 2 h: 11.6
  tissue to tissue ratio at 4 h: 6.89
  tissue to tissue ratio at 24 h: 5.67
[2]; tumor/muscle
  tissue to tissue ratio at 0.5 h: 18.2
  tissue to tissue ratio at 2 h: 125
  tissue to tissue ratio at 4 h: 198
  tissue to tissue ratio at 24 h: 11.2
[2]; urine
  dose excreted at 0.5 h: 28.6 ± 8.85%
  dose excreted at 2 h: 54.8 ± 5.65%
  dose excreted at 4 h: 61.2 ± 5.56%
  dose excreted at 24 h: 82.2 ± 4.69%
[3]
  Visualization of flank B16/F1 melanoma lesions by SPECT/CT: clearly visualized
[4]
  Remained intact in the urine: Approximately 70%
  Transformed to a more hydrophobic compound in the urine: 30%
B16/F1 melanoma cells [5]
  Activity remained inside the cells (cellular efflux): 75%
[6]; versus without L-lysine
  Reduction of renal uptake by L-lysine co-injection: 55% and 40–50%
[6]; p>0.05
  Effect of L-lysine co-injection on tumor uptake: didn't affect the tumor uptake; also recorded: without affecting their tumor uptake
B16/F1 melanoma cells [7]
  Activity internalized in the cells: Approximately 71%

Source: publication PMC3866226 (Molecular pharmaceutics, 2013)
